Data as given in ChEMBL document CHEMBL4118075, “Thiophene/thiazole-benzene replacement on guanidine derivatives targeting α2-Adrenoceptors” (Eur J Med Chem, 2017).
Calls of active or inactive are those of the source. The calls are words filed in the database; no cut-off is given here.

Assays:
[1] = molecular target: T1, Adrenergic receptor alpha-2 (Homo sapiens, UniProt P08913+P18825+P18089); experiment: Displacement of [3H]RX821002 from alpha2 adrenergic receptor in human brain prefrontal cortex membranes after 30 mins by microbeta liquid scintillation spectrometry; design: species or system Membrane
T1 sequence (P08913 whole entry): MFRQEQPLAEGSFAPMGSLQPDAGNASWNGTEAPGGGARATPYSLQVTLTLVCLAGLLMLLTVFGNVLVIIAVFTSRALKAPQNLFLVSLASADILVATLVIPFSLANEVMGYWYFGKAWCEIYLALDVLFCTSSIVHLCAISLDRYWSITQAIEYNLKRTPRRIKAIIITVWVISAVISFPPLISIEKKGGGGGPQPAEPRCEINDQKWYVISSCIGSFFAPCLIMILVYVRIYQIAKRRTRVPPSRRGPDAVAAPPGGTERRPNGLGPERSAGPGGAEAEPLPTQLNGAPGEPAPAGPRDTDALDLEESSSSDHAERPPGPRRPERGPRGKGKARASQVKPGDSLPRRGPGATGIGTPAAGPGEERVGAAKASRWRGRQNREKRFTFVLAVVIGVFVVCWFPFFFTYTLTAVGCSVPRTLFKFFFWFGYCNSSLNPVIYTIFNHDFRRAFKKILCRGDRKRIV
T1 sequence (P18825 whole entry): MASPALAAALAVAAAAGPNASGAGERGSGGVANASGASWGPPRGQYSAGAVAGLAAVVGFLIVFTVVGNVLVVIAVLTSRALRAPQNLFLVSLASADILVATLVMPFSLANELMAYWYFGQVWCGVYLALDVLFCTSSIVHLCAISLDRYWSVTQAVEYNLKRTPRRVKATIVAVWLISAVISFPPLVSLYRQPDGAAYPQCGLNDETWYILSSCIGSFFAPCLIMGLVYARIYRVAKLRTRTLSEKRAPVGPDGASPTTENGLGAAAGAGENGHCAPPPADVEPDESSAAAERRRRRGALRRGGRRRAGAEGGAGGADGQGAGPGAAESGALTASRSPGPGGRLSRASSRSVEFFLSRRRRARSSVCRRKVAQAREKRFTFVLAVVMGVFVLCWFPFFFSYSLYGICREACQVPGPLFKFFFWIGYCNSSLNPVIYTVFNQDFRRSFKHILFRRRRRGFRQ
T1 sequence (P18089 whole entry): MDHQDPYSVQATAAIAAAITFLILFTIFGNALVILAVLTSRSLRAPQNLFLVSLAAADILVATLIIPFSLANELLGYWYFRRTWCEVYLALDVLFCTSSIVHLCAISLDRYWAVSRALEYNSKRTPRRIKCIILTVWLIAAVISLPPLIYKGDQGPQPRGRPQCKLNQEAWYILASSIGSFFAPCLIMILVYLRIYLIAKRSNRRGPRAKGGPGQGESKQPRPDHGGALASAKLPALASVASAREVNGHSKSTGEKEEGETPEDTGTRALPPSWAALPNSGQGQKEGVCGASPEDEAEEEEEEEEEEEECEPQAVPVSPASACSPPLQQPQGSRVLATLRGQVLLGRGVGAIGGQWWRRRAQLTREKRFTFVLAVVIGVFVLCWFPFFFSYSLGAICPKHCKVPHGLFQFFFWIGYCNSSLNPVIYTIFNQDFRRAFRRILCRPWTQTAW
How it was run: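 Competition binding on post-mortem human PFC P2 membranes in 50 mM Tris-HCl pH 7.5. [3H]RX821002 at 2 nM; competitor at 10 concentrations from 10⁻¹² to 10⁻³ M; 30 min at 25 °C. Vacuum filtration on GF/C, scintillation counting. Nonspecific binding defined with adrenaline 10⁻⁵ M. Ki from nonlinear regression with a one-site model.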

[2] = molecular target: T2, Adrenergic receptor alpha-2 (Homo sapiens) (UniProt P08913+P18825+P18089); experiment: Agonist activity at alpha2 adrenergic receptor in human brain prefrontal cortex membranes assessed as stimulation of [35S]GTPgammaS binding at 10^-12 to 10^-3 M after 120 mins by microbeta liquid scintillation spectrometry; assay type: functional; settings: Membrane
How it was run: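 GTPγS exchange in human prefrontal cortex P2 membranes (20 µg/well) with 0.5 nM [35S]GTPγS, in EGTA/MgCl₂/100 mM NaCl/GDP/Tris pH 7.4 buffer. Ten concentrations from 10⁻¹² to 10⁻³ M; 30 °C for 120 min with shaking. Filtered on GF/C and scintillation counted; nonspecific binding with 10 µM GTPγS. EC50 and Emax expressed as % over basal binding.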

[3] = molecular target: T1, Adrenergic receptor alpha-2; experiment: Activity at alpha2 adrenergic receptor in human brain prefrontal cortex membranes assessed as effect on UK14304-induced [35S]GTPgammaS binding by measuring UK14304 EC50 at 10^-5 M after 120 mins by microbeta liquid scintillation spectrometry (reference value: 0.4 +/- 0.01 uM); assay type: functional, Membrane
[4] = molecular target: T2, Adrenergic receptor alpha-2 (Homo sapiens); experiment: Activity at alpha2 adrenergic receptor in human brain prefrontal cortex membranes assessed as effect on UK14304-induced [35S]GTPgammaS binding at 10^-5 M after 120 mins by microbeta liquid scintillation spectrometry (reference value: 132 +/- 2%); assay type: functional; settings: Membrane
[5] = molecular target: T2, Adrenergic receptor alpha-2 (Homo sapiens); experiment: Agonist activity at alpha2 adrenergic receptor in human brain prefrontal cortex membranes assessed as stimulation of [35S]GTPgammaS binding at 10^-5 M after 120 mins in presence of antagonist RX821002 by microbeta liquid scintillation spectrometry; assay type: functional; settings: Membrane

In the case of `Cl.N=C(N)Nc1nc2c(s1)CCC2`, the Ki [1] is reported as 706 nM, the Activity [2] is reported as “inactive” and the EC50 [3] is reported as 1500 nM. For the same molecule, the Emax [4] was 126%.
Work on `CCOC(=O)c1c(C)csc1NC(=N)N.Cl` yielded a Ki [1] of 66530 nM.
In the case of `Cl.N=C(N)Nc1cc2c(s1)CCC2`, the Ki [1] is reported as 87.9 nM, the Activity [2] is reported as “inactive” and the EC50 [3] is reported as 500 nM. For the same molecule, the Emax [4] was 111%.
In the case of `Cl.N#Cc1c(NC(=N)N)sc2c1CCCC2`, the Ki [1] is reported as 733 nM, the Activity [2] is reported as “inactive” and the EC50 [3] is reported as 6600 nM. It also gave an Emax [4] of 128%.
For `Cl.N=C(N)NCc1cccs1`, the Ki [1] was 3928 nM.
`Cl.N#Cc1c(NC(=N)N)sc2c1CCCCC2` gave a Ki [1] of 1198 nM.
Molecule `CCOC(=O)c1c(NC(=N)N)sc2c1CCCC2.Cl` has a Ki [1] of 9086 nM.
With `Cl.N=C(N)Nc1cc2c(s1)CCCCC2` the Ki [1] was 156 nM, the Activity [2] was “Active” and the Activity [5] was “inactive”. For the same molecule, the EC50 [3] was 10700 nM and the Emax [4] was 124%.
In the case of `COC(=O)c1sccc1NC(=N)N.Cl`, the Ki [1] is reported as > 100000 nM.
In the case of `CCOC(=O)c1c(NC(=N)N)sc2c1CCCCC2.Cl`, the Ki [1] is reported as > 100000 nM.
With `Cl.N=C(N)Nc1nc2c(s1)CCCC2` the Ki [1] was 1205 nM, the Activity [2] was “inactive” and the EC50 [3] was 11400 nM. The Emax [4] was 105%.
`COC(=O)c1ccsc1NC(=N)N.Cl` was tested, and the Ki [1] was > 100000 nM.
Molecule `CCOC(=O)c1c(NC(=N)N)sc2c1CCC2.Cl` has a Ki [1] of 30150 nM.
`Cl.N=C(N)NCCc1cccs1` gave a Ki [1] of 751 nM, an EC50 [3] of 1700 nM and an Emax [4] of 117%.
For `Cl.N=C(N)Nc1ccsc1`, the Ki [1] was 1968 nM.
`Cl.N#Cc1c(NC(=N)N)sc2c1CCC2` was tested, and the Ki [1] was 2215 nM.
With `Cl.N=C(N)Nc1cc2c(s1)CCCC2` the Ki [1] was 31.3 nM, the Activity [2] was “inactive” and the EC50 [3] was 800 nM. It also gave an Emax [4] of 111%.
